Assay results: publication PMC6221542 (Science Advances, 2018)

Key:
[1] = system: methylated H3K9 and H3K27 peptides; test: Peptide microarray, chromodomain binding profile; parameters: species or system human; conditions: cluster 3 = H3K9 peptides with different PTMs
Outline: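 Array of 467 unmodified and modified peptides (desalted, mass-spectrometry checked) printed in triplicate spots on glass slides and probed with chromodomain proteins. Signal intensities converted to z scores per chromodomain using all its intensities: z = (x − mean)/SD. Hierarchical clustering grouped chromodomains into three categories and peptides into six clusters by binding preference.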

H4K20me1 = test: Peptide microarray, chromodomain binding to H4K20me1; parameters: species or system human; conditions: no dsDNA in binding buffer
Outline: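 Custom array of 467 unmodified and modified peptides (synthesized, desalted, mass-spec checked), each spotted in triplicate on glass slides. Chromodomain proteins were bound to the printed array and analyzed by a previously described protocol. The CBX1 mutant chromodomain was instead screened on a commercial modified-histone peptide array.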

B1: MS3L1: MS3L1 chromodomain, cloned sequence 29-94 (protein, UniProt Q8N5Y2 29-94, looked up, fragment)
chain: VLYDAKIVDVIVGKDEKGRKIPEYLIHFNGWNRSWDRWAAEDHVLRDTDENRRLQRKLARKAVARL
modifications: chromodomain
interaction with peptide cluster 3 (in words) [1]: lacked significant interaction with cluster 3
interaction with H4K20me1 (in words) (H4K20me1): did not show interaction with this mark
